Values after ≈ are worked out from the molar mass of the structure shown. Active and inactive are the calls of the source. The calls are words filed in the database; no cut-off is given here.
Legend:
[1] = tested on: Rhizopus arrhizus; test: Antifungal activity against drug-intermediate Rhizopus oryzae UTHSC 05-114 by broth microdilution method; format: functional
How it was run: (§1)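 Broth microdilution MIC in µg/ml, run per the CLSI (formerly NCCLS) guideline for filamentous fungi, M38-A2.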

[2] = tested on: Rhizopus arrhizus; test: Antifungal activity against drug-susceptible Rhizopus oryzae UTHSC 412-546 at 5 ug by disk diffusion assay; format: functional; details: read-out: DIZ
[3] = tested on: Rhizopus arrhizus; test: Antifungal activity against drug-susceptible Rhizopus oryzae UTHSC 05-197 at 5 ug by disk diffusion assay; format: functional; details: read-out: DIZ
How it was run: (§2)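 Neo-Sensitabs tablet diffusion on Mueller-Hinton agar, following guidelines for molds; 9 mm tablets containing 5 µg posaconazole; inhibition zone diameter measured in mm; zone breakpoints applied at 24 h.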

[4] = tested on: Rhizopus arrhizus; test: Antifungal activity against drug-susceptible Rhizopus oryzae UTHSC 04-1220 at 5 ug by disk diffusion assay; format: functional; details: read-out: DIZ; how it was run: as §2
[5] = tested on: Rhizopus arrhizus; test: Antifungal activity against drug-susceptible Rhizopus oryzae UTHSC 06-329 after 24 to 48 hrs; format: functional
How it was run: (§3)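 Minimum fungicidal concentration taken from the broth microdilution plates. From each well with complete inhibition (optically clear), 20 ul is plated on potato dextrose agar. Plates are incubated at 35°C for 24 to 48 h. The MFC is the lowest drug concentration giving no growth.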

[6] = tested on: Rhizopus arrhizus; test: Antifungal activity against drug-susceptible Rhizopus oryzae UTHSC 03-511 after 24 to 48 hrs; format: functional
How it was run: (§4)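 Minimum fungicidal concentration: 20 µl from each microdilution well showing complete inhibition (optically clear) plated on potato dextrose agar, incubated 35°C for 24 to 48 h; MFC taken as lowest drug concentration giving no growth.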

[7] = tested on: Rhizopus arrhizus; test: Antifungal activity against drug-intermediate Rhizopus oryzae UTHSC 04-3109 after 24 to 48 hrs; format: functional
[8] = tested on: Rhizopus arrhizus; test: Antifungal activity against drug-susceptible Rhizopus oryzae UTHSC 06-434 at 5 ug by disk diffusion assay; format: functional; details: read-out: DIZ
How it was run: (§5)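 Neo-Sensitabs tablet diffusion on Mueller-Hinton agar, run per the mould guidelines. Tablets are 9 mm in diameter and carry 5 ug posaconazole. The read-out is the inhibition zone diameter in mm.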

[9] = tested on: Rhizopus arrhizus; test: Antifungal activity against drug-intermediate Rhizopus oryzae UTHSC 05-3032 infected in OF1 mouse assessed as increase in mouse survival at 20-30 mg/kg, po bid treated 24 hrs after fungal infection; format: functional, organism-based
How it was run: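 Survival model in male OF1 mice, 30 g. Mice were immunosuppressed 1 day before infection with cyclophosphamide 200 mg/kg i.p. plus 5-fluorouracil 150 mg/kg i.v., then infected i.v. via lateral tail vein with 2 × 10^4 CFU in 0.2 ml saline. Oral gavage at 10, 20 or 30 mg/kg BID began 24 h post-challenge for 7 days. Ceftazidime 5 mg/day s.c. was given days 1–7. Groups of 10 were checked daily for 20 days; untreated controls.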

[10] = tested on: Rhizopus arrhizus; test: Antifungal activity against drug-intermediate Rhizopus oryzae UTHSC 03-285 after 24 to 48 hrs; format: functional
[11] = tested on: Rhizopus arrhizus; test: Antifungal activity against drug-susceptible Rhizopus oryzae UTHSC 03-299 after 24 to 48 hrs; format: functional
[12] = tested on: Rhizopus arrhizus; test: Antifungal activity against drug-susceptible Rhizopus oryzae UTHSC 03-511 at 5 ug by disk diffusion assay; format: functional; details: read-out: DIZ; how it was run: as §2
[13] = tested on: Rhizopus arrhizus; test: Antifungal activity against drug-susceptible Rhizopus oryzae UTHSC 05-197 by broth microdilution method; format: functional
How it was run: (§6)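 CLSI broth microdilution for filamentous fungi (M38-A2); MIC recorded in µg/ml against clinical isolates; breakpoints applied at 24 h.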

[14] = tested on: Rhizopus arrhizus; test: Antifungal activity against drug-susceptible Rhizopus oryzae UTHSC 03-112 by broth microdilution method; format: functional; how it was run: as §1
[15] = tested on: Rhizopus arrhizus; test: Antifungal activity against drug-intermediate Rhizopus oryzae UTHSC 04-3109 infected in OF1 mouse assessed as reduction in brain fungal load at 10-30 mg/kg, po bid treated 24 hrs after fungal infection; format: functional, organism-based
How it was run: (§7)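 Tissue burden in immunosuppressed male OF1 mice, using cyclophosphamide 200 mg/kg i.p. plus 5-fluorouracil 150 mg/kg i.v. on day −1. Mice received 2 × 10^4 CFU i.v. by tail vein, then oral gavage at 10, 20 or 30 mg/kg BID from 24 h post-challenge, with ceftazidime cover; untreated controls. Groups of 10 were killed on day 4. Kidneys and brains were homogenized in 2 ml saline, serially diluted 10-fold, plated on PDA and counted after 24 h at 35°C.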

[16] = tested on: Rhizopus arrhizus; test: Antifungal activity against drug-susceptible Rhizopus oryzae UTHSC 04-2459 by broth microdilution method; format: functional; how it was run: as §6
[17] = tested on: Rhizopus arrhizus; test: Antifungal activity against drug-susceptible Rhizopus oryzae UTHSC 06-89 after 24 to 48 hrs; format: functional
[18] = tested on: Rhizopus arrhizus; test: Antifungal activity against drug-intermediate Rhizopus oryzae UTHSC 05-3032 infected in OF1 mouse assessed as reduction in kidney fungal load at 10-30 mg/kg, po bid treated 24 hrs after fungal infection; format: functional, organism-based; how it was run: as §7
[19] = tested on: Rhizopus arrhizus; test: Antifungal activity against drug-susceptible Rhizopus oryzae UTHSC 03-2970 at 5 ug by disk diffusion assay; format: functional; details: read-out: DIZ
How it was run: (§8)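 Neo-Sensitabs tablet diffusion on Mueller-Hinton agar, following the guidelines for molds. Tablets were 9 mm in diameter and held 5 µg of drug. The read-out was inhibition zone diameter in mm.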

[20] = tested on: Rhizopus arrhizus; test: Antifungal activity against drug-susceptible Rhizopus oryzae UTHSC 06-1080 by broth microdilution method; format: functional
How it was run: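 Posaconazole MIC in ug/ml, determined by broth microdilution following the CLSI guidelines for moulds (M38-A2).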

[21] = tested on: Rhizopus arrhizus; test: Antifungal activity against drug-susceptible Rhizopus oryzae UTHSC 06-4152 after 24 to 48 hrs; format: functional; how it was run: as §3
[22] = tested on: Rhizopus arrhizus; test: Antifungal activity against drug-intermediate Rhizopus oryzae UTHSC 07-365 infected in OF1 mouse assessed as reduction in kidney fungal load at 10-30 mg/kg, po bid treated 24 hrs after fungal infection; format: functional, organism-based; how it was run: as §7
[23] = tested on: Rhizopus arrhizus; test: Antifungal activity against drug-susceptible Rhizopus oryzae UTHSC 04-1613 by broth microdilution method; format: functional; how it was run: as §6
[24] = tested on: Rhizopus arrhizus; test: Antifungal activity against drug-susceptible Rhizopus oryzae UTHSC 05-3132 after 24 to 48 hrs; format: functional; how it was run: as §3
[25] = tested on: Rhizopus arrhizus; test: Antifungal activity against drug-susceptible Rhizopus oryzae UTHSC 06-4152 at 5 ug by disk diffusion assay; format: functional; details: read-out: DIZ; how it was run: as §5
[26] = tested on: Rhizopus arrhizus; test: Antifungal activity against drug-susceptible Rhizopus oryzae UTHSC 05-197 after 24 to 48 hrs; format: functional; how it was run: as §4
[27] = tested on: Rhizopus arrhizus; test: Antifungal activity against drug-susceptible Rhizopus oryzae UTHSC 05-3132 at 5 ug by disk diffusion assay; format: functional; details: read-out: DIZ; how it was run: as §5
[28] = tested on: Rhizopus arrhizus; test: Antifungal activity against drug-susceptible Rhizopus oryzae UTHSC 05-1502 after 24 to 48 hrs; format: functional; how it was run: as §4
[29] = tested on: Rhizopus arrhizus; test: Antifungal activity against drug-susceptible Rhizopus oryzae UTHSC 05-2447 at 5 ug by disk diffusion assay; format: functional; details: read-out: DIZ; how it was run: as §2
[30] = tested on: Rhizopus arrhizus; test: Antifungal activity against drug-susceptible Rhizopus oryzae UTHSC 06-1351 after 24 to 48 hrs; format: functional; how it was run: as §3
[31] = tested on: Rhizopus arrhizus; test: Antifungal activity against drug-susceptible Rhizopus oryzae UTHSC 06-1301 at 5 ug by disk diffusion assay; format: functional; details: read-out: DIZ; how it was run: as §5
[32] = tested on: Rhizopus arrhizus; test: Antifungal activity against drug-susceptible Rhizopus oryzae UTHSC 02-439 at 5 ug by disk diffusion assay; format: functional; details: read-out: DIZ; how it was run: as §8
[33] = tested on: Rhizopus arrhizus; test: Antifungal activity against drug-susceptible Rhizopus oryzae UTHSC 2868 after 24 to 48 hrs; format: functional
[34] = tested on: Rhizopus arrhizus; test: Antifungal activity against drug-intermediate Rhizopus oryzae UTHSC 07-365 after 24 to 48 hrs; format: functional

Structure (SMILES): CC[C@@H]([C@H](C)O)n1ncn(-c2ccc(N3CCN(c4ccc(OC[C@@H]5CO[C@@](Cn6cncn6)(c6ccc(F)cc6F)C5)cc4)CC3)cc2)c1=O [POSACONAZOLE]
- MIC [1]: 2 µg/mL (≈ 2.85 µM)
- zone of inhibition at 5 µg/disc [2]: 15 mm
- zone of inhibition at 5 µg/disc [3]: 21 mm
- zone of inhibition at 5 µg/disc [4]: 20 mm
- MFC [5]: 0.5 µg/mL (≈ 0.713 µM)
- MFC [6]: 1 µg/mL (≈ 1.43 µM)
- MFC [7]: > 16 µg/mL
- zone of inhibition at 5 µg/disc [8]: 15 mm
- Activity [9]: Active
- MFC [10]: > 16 µg/mL
- MFC [11]: > 16 µg/mL
- zone of inhibition at 5 µg/disc [12]: 22 mm
- MIC [13]: 0.25 µg/mL (≈ 0.357 µM)
- MIC [14]: 0.5 µg/mL (≈ 0.713 µM)
- Activity [15]: inactive
- MIC [16]: 1 µg/mL (≈ 1.43 µM)
- MFC [17]: 1 µg/mL (≈ 1.43 µM)
- Activity [18]: inactive
- zone of inhibition at 5 µg/disc [19]: 20 mm
- MIC [20]: 1 µg/mL (≈ 1.43 µM)
- MFC [21]: 1 µg/mL (≈ 1.43 µM)
- Activity [22]: Active
- MIC [23]: 0.5 µg/mL (≈ 0.713 µM)
- MFC [24]: 0.5 µg/mL (≈ 0.713 µM)
- zone of inhibition at 5 µg/disc [25]: 22 mm
- MFC [26]: 0.5 µg/mL (≈ 0.713 µM)
- zone of inhibition at 5 µg/disc [27]: 20 mm
- MFC [28]: 1 µg/mL (≈ 1.43 µM)
- zone of inhibition at 5 µg/disc [29]: 17 mm
- MFC [30]: 0.5 µg/mL (≈ 0.713 µM)
- zone of inhibition at 5 µg/disc [31]: 25 mm
- zone of inhibition at 5 µg/disc [32]: 22 mm
- MFC [33]: 8 µg/mL (≈ 11.4 µM)
- MFC [34]: 16 µg/mL (≈ 22.8 µM)

— ChEMBL document CHEMBL1255417, “Correlation between in vitro activity of posaconazole and in vivo efficacy against Rhizopus oryzae infection in mice” (Antimicrob Agents Chemother, 2010)
